# Experimental data from ChEMBL document CHEMBL1255410, “Activity of the investigational fluoroquinolone finafloxacin against ciprofloxacin-sensitive and -resistant Acinetobacter baumannii isolates” (2010).
# Columns and labels:
# Acinetobacter baumannii [1] = test: Antimicrobial activity against Acinetobacter baumannii isolate 1 at pH 7.2; type: functional
# Outline: (§1)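 MIC by agar dilution on Mueller-Hinton agar under standard conditions (pH 7.2), against isolates with characterized gyrA/parC genes. Agar pH was checked after solidifying. Plates for both drugs were prepared the same day from freshly made media, and MICs were determined simultaneously with the pH 5.8 set.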
# Acinetobacter baumannii [2] = test: Antimicrobial activity against Acinetobacter baumannii isolate 3 at pH 7.2; type: functional; outline: as §1
# Acinetobacter baumannii [3] = test: Antimicrobial activity against Acinetobacter baumannii isolate 4 at pH 7.2; type: functional
# Outline: (§2)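 Agar dilution MIC on Mueller-Hinton agar. For the acidic condition, HCl was added to bring the agar to pH 5.8 before pouring the antibiotic plates, and the pH was checked after the agar set. The standard condition was pH 7.2. Both drugs' plates were made the same day from fresh medium, and MICs were read at the same time.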
# Acinetobacter baumannii [4] = test: Antimicrobial activity against Acinetobacter baumannii isolate 5 at pH 7.2; type: functional; outline: as §2
# Acinetobacter baumannii [5] = test: Antimicrobial activity against Acinetobacter baumannii isolate 7 at pH 7.2; type: functional
# Outline: (§3)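 Agar dilution MIC on Mueller-Hinton agar under standard conditions (pH 7.2). Antibiotic-containing plates were made the same day from freshly prepared medium. Agar pH was checked after solidifying. Both fluoroquinolones were tested simultaneously against A. baumannii isolates with characterized gyrA/parC genes. MICs are in μg/ml.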
# Acinetobacter baumannii [6] = test: Antimicrobial activity against Acinetobacter baumannii isolate 12 at pH 7.2; type: functional; outline: as §1
# Acinetobacter baumannii [7] = test: Antimicrobial activity against Acinetobacter baumannii isolate 13 at pH 7.2; type: functional; outline: as §1
# Acinetobacter baumannii [8] = test: Antimicrobial activity against Acinetobacter baumannii isolate 15 at pH 7.2; type: functional; outline: as §1
# Acinetobacter baumannii [9] = test: Antimicrobial activity against Acinetobacter baumannii isolate 16 at pH 7.2; type: functional; outline: as §1
# Acinetobacter baumannii [10] = test: Antimicrobial activity against Acinetobacter baumannii isolate 18 at pH 7.2; type: functional; outline: as §1
# Acinetobacter baumannii [11] = test: Antimicrobial activity against Acinetobacter baumannii isolate 19 harboring GyrA Ser83-Leu mutation at pH 7.2; type: functional; outline: as §1
# Acinetobacter baumannii [12] = test: Antimicrobial activity against Acinetobacter baumannii isolate 22 harboring GyrA Ser83-Leu mutation at pH 7.2; type: functional; outline: as §1
# Acinetobacter baumannii [13] = test: Antimicrobial activity against Acinetobacter baumannii isolate 25 harboring GyrA Ser83-Leu mutation at pH 7.2; type: functional; outline: as §1
# Acinetobacter baumannii [14] = test: Antimicrobial activity against Acinetobacter baumannii isolate 26 harboring GyrA Ser83-Leu mutation at pH 7.2; type: functional; outline: as §1
# Acinetobacter baumannii [15] = test: Antimicrobial activity against Acinetobacter baumannii isolate 27 harboring GyrA Ser83-Leu mutation at pH 7.2; type: functional; outline: as §1
# Acinetobacter baumannii [16] = test: Antimicrobial activity against Acinetobacter baumannii isolate 38 harboring GyrA Ser83-Leu mutation at pH 7.2; type: functional; outline: as §2
# Acinetobacter baumannii [17] = test: Antimicrobial activity against Acinetobacter baumannii isolate 39 harboring GyrA Ser83-Leu mutation at pH 7.2; type: functional; outline: as §2
# Acinetobacter baumannii [18] = test: Antimicrobial activity against Acinetobacter baumannii isolate 40 harboring GyrA Ser83-Leu mutation at pH 7.2; type: functional; outline: as §2
# Acinetobacter baumannii [19] = test: Antimicrobial activity against Acinetobacter baumannii isolate 41 harboring GyrA Ser83-Leu mutation at pH 7.2; type: functional; outline: as §2
# Acinetobacter baumannii [20] = test: Antimicrobial activity against Acinetobacter baumannii isolate 44 harboring GyrA Ser83-Leu and ParC Glu84-Lys mutation at pH 7.2; type: functional; outline: as §2
# Acinetobacter baumannii [21] = test: Antimicrobial activity against Acinetobacter baumannii isolate 52 harboring GyrA Ser83-Leu and ParC Ser80-Leu mutation at pH 7.2; type: functional; outline: as §2
# Acinetobacter baumannii [22] = test: Antimicrobial activity against Acinetobacter baumannii isolate 58 harboring GyrA Ser83-Leu and ParC Ser80-Leu mutation at pH 7.2; type: functional; outline: as §3
# Acinetobacter baumannii [23] = test: Antimicrobial activity against Acinetobacter baumannii isolate 62 harboring GyrA Ser83-Leu and ParC Ser80-Leu mutation at pH 7.2; type: functional; outline: as §3
# Acinetobacter baumannii [24] = test: Antimicrobial activity against Acinetobacter baumannii isolate 64 harboring GyrA Ser83-Leu and ParC Ser80-Leu mutation at pH 7.2; type: functional; outline: as §3
# Acinetobacter baumannii [25] = test: Antimicrobial activity against Acinetobacter baumannii isolate 1 at pH 5.8; type: functional
# Outline: (§4)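 MIC by agar dilution on Mueller-Hinton agar acidified to pH 5.8 with HCl before antibiotic-containing plates were poured. Agar pH was rechecked once the agar had solidified. Isolates had characterized gyrA/parC genes. Plates for both drugs were made the same day from fresh media, and MICs were read in parallel with the standard-pH set.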
# Acinetobacter baumannii [26] = test: Antimicrobial activity against Acinetobacter baumannii isolate 2 at pH 5.8; type: functional; outline: as §4
# Acinetobacter baumannii [27] = test: Antimicrobial activity against Acinetobacter baumannii isolate 15 at pH 5.8; type: functional; outline: as §4
# Acinetobacter baumannii [28] = test: Antimicrobial activity against Acinetobacter baumannii isolate 19 harboring GyrA Ser83-Leu mutation at pH 5.8; type: functional; outline: as §4
# Acinetobacter baumannii [29] = test: Antimicrobial activity against Acinetobacter baumannii isolate 21 harboring GyrA Ser83-Leu mutation at pH 5.8; type: functional; outline: as §4
# Acinetobacter baumannii [30] = test: Antimicrobial activity against Acinetobacter baumannii isolate 29 harboring GyrA Ser83-Leu mutation at pH 5.8; type: functional; outline: as §4
# Acinetobacter baumannii [31] = test: Antimicrobial activity against Acinetobacter baumannii isolate 30 harboring GyrA Ser83-Leu mutation at pH 5.8; type: functional; outline: as §4
# Acinetobacter baumannii [32] = test: Antimicrobial activity against Acinetobacter baumannii isolate 35 harboring GyrA Ser83-Leu mutation at pH 5.8; type: functional; outline: as §2
# Acinetobacter baumannii [33] = test: Antimicrobial activity against Acinetobacter baumannii isolate 36 harboring GyrA Ser83-Leu mutation at pH 5.8; type: functional; outline: as §2
# Acinetobacter baumannii [34] = test: Antimicrobial activity against Acinetobacter baumannii isolate 37 harboring GyrA Ser83-Leu mutation at pH 5.8; type: functional; outline: as §2
# Acinetobacter baumannii [35] = test: Antimicrobial activity against Acinetobacter baumannii isolate 39 harboring GyrA Ser83-Leu mutation at pH 5.8; type: functional; outline: as §2
# Acinetobacter baumannii [36] = test: Antimicrobial activity against Acinetobacter baumannii isolate 40 harboring GyrA Ser83-Leu mutation at pH 5.8; type: functional; outline: as §2
# Acinetobacter baumannii [37] = test: Antimicrobial activity against Acinetobacter baumannii isolate 46 harboring GyrA Ser83-Leu and ParC Ser80-Leu mutation at pH 5.8; type: functional; outline: as §2
# Acinetobacter baumannii [38] = test: Antimicrobial activity against Acinetobacter baumannii isolate 50 harboring GyrA Ser83-Leu and ParC Ser80-Leu mutation at pH 5.8; type: functional; outline: as §2
# Acinetobacter baumannii [39] = test: Antimicrobial activity against Acinetobacter baumannii isolate 63 harboring GyrA Ser83-Leu and ParC Glu84-Lys mutation at pH 5.8; type: functional
# Outline: (§5)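 Agar dilution MIC on Mueller-Hinton agar acidified to pH 5.8 with HCl before the antibiotic-containing plates were poured. Agar pH was checked after solidifying. Plates were made the same day from fresh medium. Both fluoroquinolones were tested simultaneously against A. baumannii isolates with characterized gyrA/parC genes. MICs are in μg/ml.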
# Acinetobacter baumannii [40] = test: Antimicrobial activity against Acinetobacter baumannii isolate 64 harboring GyrA Ser83-Leu and ParC Ser80-Leu mutation at pH 5.8; type: functional; outline: as §5
# Acinetobacter baumannii [41] = test: Antimicrobial activity against Acinetobacter baumannii isolate 66 harboring GyrA Ser83-Leu mutation at pH 5.8; type: functional; outline: as §5
# Acinetobacter baumannii [42] = test: Antimicrobial activity against Acinetobacter baumannii isolate 60 harboring GyrA Ser83-Leu and ParC Ser80-Leu mutation at pH 5.8
structure (smiles),measurement,setting,value
N#Cc1c(N2C[C@@H]3NCCO[C@H]3C2)c(F)cc2c(=O)c(C(=O)O)cn(C3CC3)c12 [FINAFLOXACIN],MIC,Acinetobacter baumannii [1],0.12 µg/mL
same,MIC,Acinetobacter baumannii [2],0.12 µg/mL
same,MIC,Acinetobacter baumannii [3],0.25 µg/mL
same,MIC,Acinetobacter baumannii [4],0.25 µg/mL
same,MIC,Acinetobacter baumannii [5],0.25 µg/mL
same,MIC,Acinetobacter baumannii [6],1 µg/mL
same,MIC,Acinetobacter baumannii [7],1 µg/mL
same,MIC,Acinetobacter baumannii [8],1 µg/mL
same,MIC,Acinetobacter baumannii [9],1 µg/mL
same,MIC,Acinetobacter baumannii [10],1 µg/mL
same,MIC,Acinetobacter baumannii [11],0.5 µg/mL
same,MIC,Acinetobacter baumannii [12],8 µg/mL
same,MIC,Acinetobacter baumannii [13],16 µg/mL
same,MIC,Acinetobacter baumannii [14],16 µg/mL
same,MIC,Acinetobacter baumannii [15],16 µg/mL
same,MIC,Acinetobacter baumannii [16],16 µg/mL
same,MIC,Acinetobacter baumannii [17],16 µg/mL
same,MIC,Acinetobacter baumannii [18],16 µg/mL
same,MIC,Acinetobacter baumannii [19],16 µg/mL
same,MIC,Acinetobacter baumannii [20],16 µg/mL
same,MIC,Acinetobacter baumannii [21],32 µg/mL
same,MIC,Acinetobacter baumannii [22],64 µg/mL
same,MIC,Acinetobacter baumannii [23],64 µg/mL
same,MIC,Acinetobacter baumannii [24],64 µg/mL
same,MIC,Acinetobacter baumannii [25],0.06 µg/mL
same,MIC,Acinetobacter baumannii [26],0.12 µg/mL
same,MIC,Acinetobacter baumannii [27],0.12 µg/mL
same,MIC,Acinetobacter baumannii [28],0.12 µg/mL
same,MIC,Acinetobacter baumannii [29],0.25 µg/mL
same,MIC,Acinetobacter baumannii [30],4 µg/mL
same,MIC,Acinetobacter baumannii [31],0.5 µg/mL
same,MIC,Acinetobacter baumannii [32],2 µg/mL
same,MIC,Acinetobacter baumannii [33],2 µg/mL
same,MIC,Acinetobacter baumannii [34],2 µg/mL
same,MIC,Acinetobacter baumannii [35],2 µg/mL
same,MIC,Acinetobacter baumannii [36],2 µg/mL
same,MIC,Acinetobacter baumannii [37],2 µg/mL
same,MIC,Acinetobacter baumannii [38],4 µg/mL
same,MIC,Acinetobacter baumannii [39],2 µg/mL
same,MIC,Acinetobacter baumannii [40],4 µg/mL
same,MIC,Acinetobacter baumannii [41],2 µg/mL
same,MIC,Acinetobacter baumannii [42],8 µg/mL
